Test results taken from publication PMC3149845 (The Journal of neuroscience : the official journal of the …, 2011).
“Also recorded” adds a separate entry of the source. Peptide text beside a SMILES is read from it.

Columns and labels:
Format in all cases: cell-based
[1] = molecular target: T1, hTas1R2:S40T/I67S/D142E+hTas1R3 (Homo sapiens, UniProt Q8TE23, D142E/I67S/S40T); experiment: Ca2+ mobilization, mutated human receptor; conditions: for calcium response to sweetener: aspartame 10mM, neotame 1mM, sucralose 2 mM, compared with hTas1R2/hTas1R3; for response in dose-response experiment: versus hTas1R2+hTas1R3
T1 sequence (Q8TE23 20-839 S40T/I67S/D142E): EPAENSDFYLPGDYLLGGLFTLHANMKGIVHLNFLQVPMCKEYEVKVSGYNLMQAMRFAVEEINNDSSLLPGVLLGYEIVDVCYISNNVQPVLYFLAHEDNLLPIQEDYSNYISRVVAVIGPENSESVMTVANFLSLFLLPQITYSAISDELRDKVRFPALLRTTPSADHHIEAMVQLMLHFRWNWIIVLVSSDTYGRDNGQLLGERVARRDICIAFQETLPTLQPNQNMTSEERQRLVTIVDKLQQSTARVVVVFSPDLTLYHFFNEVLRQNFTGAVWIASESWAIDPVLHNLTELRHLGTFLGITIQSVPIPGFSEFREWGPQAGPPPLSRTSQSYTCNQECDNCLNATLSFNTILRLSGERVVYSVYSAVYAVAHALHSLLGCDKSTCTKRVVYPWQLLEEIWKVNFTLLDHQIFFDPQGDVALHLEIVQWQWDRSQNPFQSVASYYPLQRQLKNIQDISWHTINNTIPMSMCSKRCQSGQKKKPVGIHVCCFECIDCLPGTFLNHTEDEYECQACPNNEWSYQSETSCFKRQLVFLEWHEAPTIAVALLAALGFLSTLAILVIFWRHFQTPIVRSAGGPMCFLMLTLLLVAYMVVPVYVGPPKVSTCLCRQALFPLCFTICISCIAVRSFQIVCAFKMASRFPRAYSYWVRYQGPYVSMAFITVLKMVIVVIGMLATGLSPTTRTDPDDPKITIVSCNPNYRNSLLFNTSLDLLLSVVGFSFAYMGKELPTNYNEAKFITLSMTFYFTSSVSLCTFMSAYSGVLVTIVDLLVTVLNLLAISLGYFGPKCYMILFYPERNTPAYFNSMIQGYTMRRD
T1 sequence (Q7RTX0 21-852 partner): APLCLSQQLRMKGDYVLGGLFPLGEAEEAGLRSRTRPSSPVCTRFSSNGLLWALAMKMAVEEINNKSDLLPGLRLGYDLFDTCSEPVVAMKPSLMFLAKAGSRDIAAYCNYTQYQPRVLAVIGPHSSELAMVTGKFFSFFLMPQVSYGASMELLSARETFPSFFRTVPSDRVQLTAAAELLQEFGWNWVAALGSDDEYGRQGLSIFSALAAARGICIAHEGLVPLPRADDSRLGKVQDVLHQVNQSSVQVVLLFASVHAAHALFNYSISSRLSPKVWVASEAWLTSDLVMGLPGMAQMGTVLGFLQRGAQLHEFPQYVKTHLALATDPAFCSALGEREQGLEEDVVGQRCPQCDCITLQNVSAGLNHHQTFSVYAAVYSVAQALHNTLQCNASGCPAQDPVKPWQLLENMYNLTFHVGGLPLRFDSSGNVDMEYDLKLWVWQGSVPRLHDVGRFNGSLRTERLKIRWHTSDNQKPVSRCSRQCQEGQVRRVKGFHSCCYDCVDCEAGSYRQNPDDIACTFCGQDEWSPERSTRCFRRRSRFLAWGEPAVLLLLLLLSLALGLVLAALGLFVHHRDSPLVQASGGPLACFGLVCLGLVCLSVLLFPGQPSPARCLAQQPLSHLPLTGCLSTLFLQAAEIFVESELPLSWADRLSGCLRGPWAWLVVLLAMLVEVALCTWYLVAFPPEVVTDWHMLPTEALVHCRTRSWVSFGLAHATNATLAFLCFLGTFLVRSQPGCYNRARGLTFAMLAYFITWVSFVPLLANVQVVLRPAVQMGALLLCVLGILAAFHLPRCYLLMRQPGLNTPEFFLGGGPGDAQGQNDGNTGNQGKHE

[2] = tested on: All the human and squirrel monkey mutants; experiment: Ca2+ mobilization, control response of all mutants; conditions: sucralose 2 mM
Summary of the method: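 HEK293E cells grown at 37°C in Opti-MEM with 5% FBS and seeded at 50,000/well. Cells co-lipofected with Tas1R plasmids and Gα16-gust44 (0.06 μg each per well); medium changed at 20 h, assayed 24 h later. Cells loaded 1 h with Fluo-4 AM in HEPES-buffered HBSS. Tastant added at 30 s; fluorescence (ex 488/em 525 nm) read every 2 s for 150 s more. ΔF/F normalised to human receptor maximal sucralose response; mean ± SEM, three independent experiments.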

[3] = molecular target: hTas1R2:S40T/I67S+hTas1R3 (Homo sapiens, UniProt Q8TE23, I67S/S40T); experiment: Ca2+ mobilization, mutated human receptor; conditions: aspartame 10mM, neotame 1mM, sucralose 2 mM; compared with hTas1R2/hTas1R3
Summary of the method: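 Mutant hTas1R2 with hTas1R3 and Gα16-gust44 in HEK293E cells (50,000/well, 0.06 μg each plasmid per well); 44 h post-transfection, loaded with 3 μM Fluo-4 AM in HBSS/20 mM HEPES for 1 h. Fluorescence (ex 488/em 525 nm) recorded every 2 s, tastant at 30 s, 150 s further. ΔF/F normalized to the hTas1R2/hTas1R3 sucralose (2 mm) maximum; three independent experiments; one-way ANOVA with Tukey test.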

[4] = ΔF/F normalized to maximum response of hTas1R2/hTas1R3 to neotame

Sequence of hTas1R2:S40T/I67S+hTas1R3 (Q8TE23 20-839 S40T/I67S, one chain of several): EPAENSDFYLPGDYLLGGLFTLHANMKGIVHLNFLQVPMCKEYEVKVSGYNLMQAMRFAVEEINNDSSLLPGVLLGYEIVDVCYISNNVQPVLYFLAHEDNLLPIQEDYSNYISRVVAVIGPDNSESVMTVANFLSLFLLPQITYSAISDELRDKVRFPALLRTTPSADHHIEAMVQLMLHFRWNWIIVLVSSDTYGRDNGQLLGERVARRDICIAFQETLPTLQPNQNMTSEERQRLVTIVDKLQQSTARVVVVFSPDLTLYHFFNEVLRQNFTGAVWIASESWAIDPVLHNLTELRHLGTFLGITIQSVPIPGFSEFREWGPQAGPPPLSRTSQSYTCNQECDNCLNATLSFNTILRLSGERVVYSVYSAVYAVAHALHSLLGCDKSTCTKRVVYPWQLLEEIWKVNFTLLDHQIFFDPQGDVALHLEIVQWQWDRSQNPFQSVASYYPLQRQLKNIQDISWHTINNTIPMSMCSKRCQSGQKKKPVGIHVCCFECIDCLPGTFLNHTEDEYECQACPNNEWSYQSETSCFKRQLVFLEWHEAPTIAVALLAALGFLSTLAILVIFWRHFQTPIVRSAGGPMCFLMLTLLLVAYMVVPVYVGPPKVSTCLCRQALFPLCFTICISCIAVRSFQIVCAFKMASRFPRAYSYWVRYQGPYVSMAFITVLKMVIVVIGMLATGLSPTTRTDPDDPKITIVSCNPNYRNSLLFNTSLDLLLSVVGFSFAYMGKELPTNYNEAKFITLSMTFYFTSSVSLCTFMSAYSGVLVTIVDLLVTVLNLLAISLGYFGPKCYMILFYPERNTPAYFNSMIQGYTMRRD

SMILES	EC50 ([1]; HEK293E cells with Gα16-gust44, dose-response, calcium mobilization)	calcium response to sweetener [1]	response in dose-response experiment ([1]; dose-response)	Bottom (B) of sigmoid dose-response fit [1, 4]	Top (T) of sigmoid dose-response fit [1, 4]	calcium response to the control sweetener [2]	calcium response to sweetener [3]
COC(=O)[C@H](Cc1ccccc1)NC(=O)[C@H](CC(=O)O)NCCC(C)(C)C [neotame]	12 mM	greatly impaired responsiveness; also recorded: almost completely abolished	weaker responses	−1.486	39.87		
OC[C@H]1O[C@H](O[C@]2(CCl)O[C@H](CCl)[C@@H](O)[C@@H]2O)[C@H](O)[C@@H](O)[C@H]1Cl [sucralose]						significant level of response	
COC(=O)[C@H](Cc1ccccc1)NC(=O)[C@@H](N)CC(=O)O [aspartame, L-α-aspartly-L-phenylalanine methyl ester] (H-Asp-Phe-OMe)		greatly impaired responsiveness	no responses				greater than multiple mutants that contained the D142E mutant
